Assay outcomes: PubChem, several laboratories
Hits are enriched below; roughly 1.8% of the tested compounds scored in any of these assays.
PABP FP inh = PABP poly(A) RNA binding inhibitors, primary screen, biochemical, fluorescence polarization, uHTS; 1% of 290,000 active; Polyadenylate-binding protein 1 (Homo sapiens), P11940; calls only at 35 µM;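 further: calls also rest on retests at 20 µM and on dose response follow-up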
HCV core dimer = inhibitors of HCV core protein dimerization, primary screen, biochemical, TR-FRET, high-throughput | TR-FRET GST/Flag-core106 dimerization, 1536-well | inhibition, % at 5 µM | 0.33% of 300,000 active;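 active means inhibition above the mean of all tested compounds plus 3 SD, set per screening campaign, cut at about 45% in these data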
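System – GST-tagged and Flag-tagged HCV core protein residues 1-106 · Repeats – one well for each compound · Technique – TR-FRET 671 and 617 nm emission · Doses – one concentration, 5 µM, in 0.5% DMSO · Times – 4 h, 22.5 °C incubation · Also added – Eu donor and XL665 acceptor anti-tag antibodies · Measure – percent inhibition of core106 dimerization signal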
eIF4H inh = human eIF4H binding inhibitors, primary screen, translation initiation inhibitor project, biochemical, uHTS, fluorescence polarization; Eukaryotic translation initiation factor 4H (Homo sapiens), Q15056; eIF4H fluorescence polarization binding assay; inhibition, % at 35 µM; 0.94% of 290,000 active;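 further: calls also rest on retests at 20 µM and on dose response follow-up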
MLLE-PAM2 inh = inhibitors of PABP1 MLLE–PAM2 peptide binding, primary screen, biochemical, fluorescence polarization, FITC-PAM2, GST-MLLE. Polyadenylate-binding protein 1 (Homo sapiens), P11940. inhibition, % at 20 µM. 0.36% of 360,000 active. AID 588489, 2011; in the data active means inhibition above about 35%, passing the limit was not always enough;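 further: plate controls were DMSO wells with GST-MLLE for no effect and wells lacking GST-MLLE protein for full effect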
eIF4E 4G PPI = eIF4E–eIF4G protein interaction inhibitors, primary screen, biochemical, uHTS, TR-FRET, eIF4GI fragment. inhibition, % at 21.7 µM. 0.37% of 220,000 active. AID 782, 2007. TR-FRET eIF4E-eIF4GI(517-606) binding, 2 h. Eukaryotic translation initiation factor 4E (Mus musculus) + Eukaryotic translation …;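 active means inhibition above about 30%, limit read from the data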;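 further: 0% = full FRET control wells and 100% = background wells lacking eIF4GI fragment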
UBC9 SUMO inh = inhibitors of in vitro SUMOylation cascade, primary screen, biochemical, HTRF, uHTS; HTRF SUMOylation assay, SAE1/SAE2 + UBC9; inhibition, % at 35 µM; 0.36% of 290,000 active; AID 2006, 2009; in the data active means inhibition above about 50%, passing the limit was not always enough; inconclusive means no clear call, values can overlap the other calls
The depositor's hits bear a star; i = inactive; ? = inconclusive; . = no result shown; + = active, no number; [ ] = another dose, or the depositor's remark. Unless noted, how the calls were made is not given here.

SMILES	PABP FP inh	HCV core dimer	eIF4H inh	MLLE-PAM2 inh	eIF4E 4G PPI	UBC9 SUMO inh
Cc1ccc(-c2cc(C(=O)Nc3ccccn3)c3ccccc3n2)o1	i	64*	46	1	27	20
O=C(CN(c1ccccc1)S(=O)(=O)c1ccccc1)NCCSCc1ccco1	i	13	81*	14	-24	37
Oc1c(C(c2cccs2)N2CCN(c3ccccc3)CC2)ccc2cccnc12 (stereo not drawn)	i	2	4	.	36*[fluorescence artefact?]	-50
Cc1ccc(N2C(=O)CC(Sc3ccccc3C(=O)O)C2=O)c([N+](=O)[O-])c1 (stereo not drawn)	i	2	2	38*	2	-6
O=C1C=C(N2CCOCC2)c2cccc3cccc1c23	.	.	.	95	.	.
CCN1CCc2c(sc(N)c2C#N)C1	i	-5	116	12	1	19
Cc1cc(NC(=O)CSc2nccn2-c2cccc(Cl)c2)no1	i	2	-5	69*	.	-2
Cc1cc(OCC(=O)NC(Cc2c[nH]c3ccc(O)cc23)C(=O)O)c2c(C)c(C)c(=O)oc2c1 (stereo not drawn)	i	1	41	6	.	24
COCCN1C[C@@H](CO)O[C@@H](n2cnc3c(NCc4ccc(F)cc4)ncnc32)C1	.	.	.	3	.	.
CN(C)/C=N/c1nc2nccc(-c3cccnc3)n2n1	i	5	-9	7	8	65*
COc1ccc(S(=O)(=O)Nc2ccccc2C(=O)N2CCOCC2)cc1Br	i	.	-13	-5	.	-4
CCc1ccccc1NC(=O)C(CC)Sc1nc2cc3c(cc2c(=O)n1Cc1ccco1)OCO3 (stereo not drawn)	i	2	7	4	-7	9
CCC(=O)OC1(C)C(=O)C2=COC(c3ccc(OC)cc3)=CC2=C(Br)C1=O (stereo not drawn)	?	11	?	-25	8	8
C/C(=N\Nc1ccc(C(=O)O)cc1)c1ccc2c(c1)Nc1ccccc1S2	+	-2	84*	7	12	15
COc1cccc(CNC(=O)c2ccc(NC(=O)CC3SC(N4CCCC4)=NC3=O)cc2)c1 (stereo not drawn)	.	.	.	-6	.	.
O=C(/C=C/c1ccco1)NC(=S)Nc1cc(C(F)(F)F)ccc1N1CCOCC1	+	38	79	-4	-4	24
CCOC(=O)C1=C(CSc2nc(-c3ccncc3)ccc2C#N)OC(N)=C(C#N)C1c1ccc(OC)cc1 (stereo not drawn)	i	36	122	-18	0	18
O=Cc1cccn1-c1cccc([N+](=O)[O-])c1	i	1	4	4	-4	15
O=c1[nH]nc(CNc2ccc(O)cc2)c2ccccc12	+	-26	59*	6	6	86
O=Cc1cccc(OC(=O)/C=C/c2ccco2)c1	+	32	89*	0	.	47
c1cncc(-c2nnc(-c3cccnc3)nn2)c1	i	-18	-15	41*	-5	20
CCOc1ccc(S(=O)(=O)N2CCCCC2)cc1NC(=O)CN1C(=O)NC(C)(C2CC2)C1=O (stereo not drawn)	.	.	.	-33	.	.
Cc1ccc(S(=O)(=O)N(C)C)cc1-n1c(SCC(=O)Nc2ccc(F)c(F)c2F)nc2ccccc2c1=O	i	30	-8	0	1	11
O=[N+]([O-])c1ccc(N2CCN(CC3CCCCC3)CC2)cc1	i	5	4	-17	.	-8
Cc1ccc(C)n1-c1nc(=S)[nH][nH]1	i	1	22	45*	6	-4
SMILES	PABP FP inh	HCV core dimer	eIF4H inh	MLLE-PAM2 inh	eIF4E 4G PPI	UBC9 SUMO inh
Nc1c(C(=O)NCc2cccnc2)sc(=S)n1-c1ccccc1	i	-3	-4	33	33*	-11
CCCCn1c2ccc(F)cc2c2nnc(SCCN3CCOCC3)nc21	i	.	-7	45*	.	-11
CN(C)CCNc1ncnc2c1ncn2[C@H]1CN(CCc2ccccc2)C[C@@H](CO)O1	.	.	.	-2	.	.
CCOC(=O)C1=C(N)n2c(s/c(=C/c3ccco3)c2=O)=C(C(=O)OC)C1c1ccco1 (stereo not drawn)	+	17	83*	3	2	56
CC(CN1CCCCC1)C(=O)NNC(=O)C12CC3CC(CC(C3)C1)C2 (stereo not drawn)	i	1	2	4	-7	6
Cc1cc(Cl)cc(C)c1OCC(=O)NC1CCCCCC1	.	.	.	1	.	.
O=C1OC(c2ccc3c(c2)OCO3)=N/C1=C\c1ccc(C(=O)O)cc1	i	-20	55*	0	.	16
CCCCC(=O)Nc1ccc2oc(-c3ccncc3)nc2c1	i	1	9	5	55*	40
COc1cc(C(=O)OCC(=O)Nc2ccc(F)cc2F)cc(OC)c1OC	+	-7	72*	-3	-1	12
O=C(OCc1nc2ccccc2s1)c1ccc([N+](=O)[O-])o1	i	6	-16	-6	.	17
C(=C\c1ccccc1)/CSc1ccccn1	+	6	+	-10	-1	16
COCCNS(=O)(=O)c1ccc2c(c1)oc(=O)c1cc(S(=O)(=O)NCCOC)ccc12	+	2	-1	.	1	1
CCCc1nc2sc3c(SCC(=O)NCc4ccco4)ncnc3c2c2c1CCC2	+	40	78*	10	-23	-25
CCOC1=C2[C@@H](CN(S(=O)(=O)c3ccc(C)cc3)[C@H]2c2ccccc2F)[C@H]2C(=O)NC(=O)[C@H]2C1	.	.	.	17	.	.
C=CCn1c(SCC(=O)NC2CCCC2)nc2scc(-c3ccco3)c2c1=O	+	55*	71*	0	1	33
Oc1[nH]c2ccccc2c1N=Nc1cccc(Cl)c1	?	-3	?	-2	.	10
Cc1ccc(S(=O)(=O)N(C)C)cc1NC(=O)COC(=O)c1ccc2c(c1)NC(=O)CS2	i	1	-4	-10	2	6
O=C1NC(Cc2ccccc2)c2nc3ccc(F)cc3c(=O)n2-c2cc3ccccc3cc21 (stereo not drawn)	.	.	.	6	.	.
O=C(Nc1ccc(Cl)c([N+](=O)[O-])c1)c1cnccn1	i	55*	85	1	5	4
C#CCSC1=C(C#N)C(c2cccs2)C(C(=O)OCC)=C(C)N1 (stereo not drawn)	+	31	63*	8	-8	19
CCc1ccc(N2CC(C(=O)N(CC)CC(=O)Nc3c(F)cccc3F)CC2=O)cc1 (stereo not drawn)	.	.	.	-4	.	.
Cc1ccc(C)c(CN2C(=O)C3CCCN3c3ccc(S(=O)(=O)N4CCOCC4)cc32)c1 (stereo not drawn)	?	51*	?	.	-41	20
C=CCn1c(=O)/c(=C/c2ccc(C)o2)s/c1=C(/C#N)C(=O)c1ccccc1	+	8	?	-111	1	17
CN(C)S(=O)(=O)c1cccc(-n2sc3ccccc3c2=O)c1	i	-2	-8	29	56*	4
Cc1ccc(F)cc1C(=O)N1CCCC(c2cc(C(=O)Nc3ccccc3Cl)no2)C1 (stereo not drawn)	.	.	.	0	.	.
Cc1cccc(-n2c(N)cc(=O)nc2SCC(=O)Nc2cc(C)on2)c1	i	-2	-6	40*	-3	-4
